SMILES strings stand for the structures. Calls of active or inactive are those of the source.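 The calls were made as follows, unless noted: active = viability at or below 30% in both replicate assays; inconclusive = viability at or below 30% in just one of the two assays; inactive = the rest.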

Assay [1] in a line: Her2 expression decrease, cell viability multiplex – SKBR3 breast tumor cells, AlphaScreen, ATP viability, primary screen (AID 461;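 active = Her2 level under about 52% in both replicate screens, with viability over 70% of control, limit read from the data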;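 as to Her2 level: lower value means less Her2 protein in the cells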;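 as to viability: percent of carrier control wells set as 100% viability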). The following applies: SKBR3 Her2 protein level, 18-24 h, measured here: SKBR3 viability, ATP luminescence, at 10 µM.
The target in assay [2] is Receptor tyrosine-protein kinase erbB-2 (Homo sapiens) (UniProt P04626). The description is as above. The following applies: 18-24 h, at 10 µM, stronger effect = lower value.
Assay [3] can be described thus: reduced viability of SK-BR-3 breast cancer cells – cell-based, 24 h, human, pilot screen (AID 572;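 active = viability at or below 10% of carrier control in both of two separate runs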;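 also: compound exposure lasted between 18 and 24 h rather than exactly 24 h; 100% = carrier-treated control wells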). The following applies: SK-BR-3 viability, CellTiter-Glo luminescence, at 10 µM, stronger effect = lower value. A general note: ATP-based viability assays read luminescence as a measure of living cells.
A short description of assay [4]: HUVEC growth inhibition – cell-based, human, primary screen (AID 575).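 Also: 100% = median of untreated cell wells with 0.1% DMSO on each plate.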 The following applies: HUVEC proliferation, CellTiter-Glo luminescence, 72 h; at 10 µM; stronger effect = lower value. The procedure, abridged: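 Test system: primary human umbilical vein endothelial cells; medium: endothelial basal medium with 2% FBS plus growth supplements; dosing: 10 µM compound only; times: 72 h treatment at 37 °C; signal: CTG luminescence; read-out: % viability relative to median vehicle-well signal on each plate; control set: vehicle and MePR control wells; plate: 384-well, collagen-coated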

Assay [5] in a line: H69AR cell proliferation blockers – human, duplicate replicates, primary screen (AID 580;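 active = viability at or under a set limit in both replicates, limit being median viability minus 3 SD, cut at about 48% in these data, passing the limit was not always enough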;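 also: 100% = mean luminescence of untreated wells and 0% = no signal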). The following applies: H69AR lung tumor cells viability, ATP luminescence, 72 h; at 10 µM; stronger effect = lower value.
The nature of assay [6]: MRP1 drug-resistance reversers in H69AR cells – cell-based, doxorubicin co-treatment, pilot screen (AID 601;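 active = viability loss from added drug above about 55%, and viability with drug at most 40%, in both replicates, limit read from the data, passing the limit was not always enough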). The following applies: CellTiter-Glo, 72 h, at 10 µM; for differential viability (reversal): stronger effect = higher value.
Assay [7] is described as follows: yeast transport mutant growth inhibition pilot in 384-well plates, post-Golgi transport modulator project (AID 636; in the data active = inhibition above about 31%). As to conditions: absorbance 615 nm, about 18 h, stronger effect = higher value.
A short description of assay [8]: growth suppression of yeast trafficking mutant, preliminary HTS, modulators of trafficking downstream of Golgi apparatus project, 1536-format plate, OD 615 nm (AID 637; in the data active = inhibition above about 30%). The following applies: yeast transport mutant growth, absorbance 615 nm, 18 h; stronger effect = higher value.
[9] abbreviates: H69AR cells + 2 uM doxorubicin, measured here: viability with 2 uM doxorubicin, stronger effect = lower value.
The mark [10] stands for this setting: H69AR cells, compound alone cytotoxicity.

Receptor tyrosine-protein kinase erbB-2 (Homo sapiens), sequence (P04626 whole entry, looked up): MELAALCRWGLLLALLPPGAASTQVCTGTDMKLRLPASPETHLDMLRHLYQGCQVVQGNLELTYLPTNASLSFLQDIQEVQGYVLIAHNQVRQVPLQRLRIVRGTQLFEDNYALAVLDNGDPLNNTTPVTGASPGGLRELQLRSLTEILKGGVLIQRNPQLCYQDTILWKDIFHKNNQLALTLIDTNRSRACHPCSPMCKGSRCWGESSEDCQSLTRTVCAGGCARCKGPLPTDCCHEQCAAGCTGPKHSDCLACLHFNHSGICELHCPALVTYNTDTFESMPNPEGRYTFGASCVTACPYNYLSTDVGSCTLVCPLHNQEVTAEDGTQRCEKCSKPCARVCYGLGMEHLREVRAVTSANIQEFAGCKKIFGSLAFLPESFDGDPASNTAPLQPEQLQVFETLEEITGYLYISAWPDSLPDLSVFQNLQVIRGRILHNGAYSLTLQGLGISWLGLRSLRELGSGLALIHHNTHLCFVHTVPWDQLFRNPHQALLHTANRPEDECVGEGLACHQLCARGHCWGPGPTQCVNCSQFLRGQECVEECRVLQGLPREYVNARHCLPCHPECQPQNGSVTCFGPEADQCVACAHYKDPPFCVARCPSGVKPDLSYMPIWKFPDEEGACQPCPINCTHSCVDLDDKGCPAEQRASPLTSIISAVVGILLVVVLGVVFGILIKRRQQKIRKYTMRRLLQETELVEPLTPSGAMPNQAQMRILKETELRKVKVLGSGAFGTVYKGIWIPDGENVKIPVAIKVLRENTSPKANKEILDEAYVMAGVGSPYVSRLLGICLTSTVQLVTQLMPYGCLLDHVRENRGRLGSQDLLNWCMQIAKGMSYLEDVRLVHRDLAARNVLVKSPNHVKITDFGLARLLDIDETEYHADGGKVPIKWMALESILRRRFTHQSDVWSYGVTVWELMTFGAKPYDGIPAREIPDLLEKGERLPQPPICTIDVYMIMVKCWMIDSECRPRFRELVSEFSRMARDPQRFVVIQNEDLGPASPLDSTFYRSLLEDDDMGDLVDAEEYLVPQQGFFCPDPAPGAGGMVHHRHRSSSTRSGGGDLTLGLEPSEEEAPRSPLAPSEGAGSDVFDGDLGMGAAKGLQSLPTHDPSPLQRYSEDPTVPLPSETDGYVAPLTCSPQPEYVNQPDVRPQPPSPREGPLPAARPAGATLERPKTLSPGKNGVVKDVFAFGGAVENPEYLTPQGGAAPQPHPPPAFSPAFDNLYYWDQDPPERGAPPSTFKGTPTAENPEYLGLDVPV

`Fc1cc(F)c(F)c(SCCc2ccncc2)c1F`: the viability (usually a read-out of living cells in per cent, often relative to untreated cells) is 97% in assay [1]; 97% (inactive) in assay [3]; 93.8% (inactive) in assay [4]; 85.3% (inactive) in assay [5]; 80.3% in assay [6] (setting [9]); 85.3% in assay [6] (setting [10]). Moreover, in assay [2], the Her2 level was 81.5% (inactive). For the same compound, the differential viability (reversal) in assay [6] (H69AR cells + 2 uM doxorubicin) was 5% (inactive). Moreover, the inhibition (in general, the change of the read-out against control, counted positive when it falls) is 0.67% (inactive) in assay [7] and 1.45% (inactive) in assay [8].

With `Cc1ccc(-c2csc3nnc(SCC(=O)NCc4ccco4)n23)cc1`, the viability was 88.5% in assay [1]; 88.5% (inactive) in assay [3]; 85.6% (inactive) in assay [4]; 84.2% (inactive) in assay [5]; 83.6% in assay [6] (setting [9]); 84.2% in assay [6] (setting [10]). Besides, the Her2 level in assay [2] was 84.5% (inactive). Also, the differential viability (reversal) in assay [6] (H69AR cells + 2 uM doxorubicin) is 0.64% (inactive). The inhibition was -6.27% (inactive) in assay [7] and -4.19% (inactive) in assay [8].

With `CCCCn1c(SCC(=O)c2ccc3c(c2)OCCO3)nnc1-c1ccco1`, the viability in assay [1] was 94.5%; in assay [3], 94.5% (inactive); in assay [4], 81.8% (inactive); in assay [5] it was 95% (inactive); in assay [6] (setting [9]) it was 93.4%; in assay [6] (setting [10]), 95%. In addition, the Her2 level in assay [2] is 104% (inactive). The differential viability (reversal) in assay [6] (H69AR cells + 2 uM doxorubicin) was 1.53% (inactive). For the same compound, the inhibition in assay [7] was 1.73% (inactive); in assay [8], 16.1% (inactive).

For the compound `CCC(=O)N1CCN(CCN=CC2=C(O)CC(C)(C)CC2=O)CC1`, the viability in assay [1] was 90.5%; in assay [3], 90.5% (inactive); in assay [4], 79.6% (inactive); in assay [5], 107% (inactive); in assay [6] (setting [9]), 95.2%; in assay [6] (setting [10]), 107%. Besides, the Her2 level in assay [2] is 93.5% (inactive). Moreover, in assay [6] (H69AR cells + 2 uM doxorubicin), the differential viability (reversal) is 11.3% (inactive). Also, the inhibition in assay [7] was -1.6% (inactive); in assay [8] it was -6.77% (inactive).

`CCCS(=O)(=O)Nc1c(C(=O)O)[nH]c2ccccc12`: the viability was 94.5% in assay [1]; 94.5% (inactive) in assay [3]; 83.9% (inactive) in assay [4]; 94.5% (inactive) in assay [5]; 106% in assay [6] (setting [9]); 94.5% in assay [6] (setting [10]). Besides, in assay [2], the Her2 level was 93% (inactive). In addition, the differential viability (reversal) in assay [6] (H69AR cells + 2 uM doxorubicin) is -11.1% (inactive). Besides, the figures for the inhibition in assay [7] and in assay [8] were -5.13% (inactive) and -12.8% (inactive), respectively.

`COc1ccc(N2CCN(C(c3cccs3)c3nnnn3C3CCCC3)CC2)cc1` (stereo not given): the viability in assay [1] was 90.5%; in assay [3] it was 90.5% (inactive); in assay [4], 69.3% (inactive); in assay [5], 70% (inactive); in assay [6] (setting [9]), 87.5%; in assay [6] (setting [10]), 70%. The Her2 level in assay [2] is 95% (inactive). The differential viability (reversal) in assay [6] (H69AR cells + 2 uM doxorubicin) was -17.6% (inactive). Besides, the inhibition in assay [7] is -3.25% (inactive); in assay [8], -5.87% (inactive).

`N#CCSc1nc(-c2ccccc2)cs1`: the viability is 86.5% in assay [1]; 86.5% (inactive) in assay [3]; 109% (inactive) in assay [4]; 98% (inactive) in assay [5]; 98.9% in assay [6] (setting [9]); 98% in assay [6] (setting [10]). The Her2 level in assay [2] is 98.5% (inactive). Moreover, in assay [6] (H69AR cells + 2 uM doxorubicin), the differential viability (reversal) is -0.97% (inactive). Moreover, the inhibition in assay [7] is -1.71% (inactive); in assay [8], 2.58% (inactive).

Turning to `O=C(O)CCC(=O)c1c[nH]c2ccccc12`, the viability in assay [1] was 88%; in assay [3] it was 88% (inactive); in assay [4] it was 88.4% (inactive); in assay [5] it was 95.6% (inactive); in assay [6] (setting [9]), 101%; in assay [6] (setting [10]) it was 95.6%. For the same compound, the Her2 level in assay [2] was 114% (inactive). Further, the differential viability (reversal) in assay [6] (H69AR cells + 2 uM doxorubicin) was -5.4% (inactive). In addition, the inhibition in assay [7] was 1.47% (inactive); in assay [8], -4.76% (inactive).

For `CC(C)c1ccc(S(=O)(=O)N2CCN(C(=O)c3cccc(F)c3)CC2)cc1`, the viability in assay [1] was 106%; in assay [3], 106% (inactive); in assay [4] it was 92% (inactive); in assay [5], 88.3% (inactive); in assay [6] (setting [9]), 96.9%; in assay [6] (setting [10]), 88.3%. In assay [2], the Her2 level is 104% (inactive). The differential viability (reversal) in assay [6] (H69AR cells + 2 uM doxorubicin) is -8.65% (inactive). Moreover, the inhibition in assay [7] was -5.73% (inactive); in assay [8], 3.28% (inactive).

As for `Cc1cccc(NC2SC(=O)N(c3ccccc3)C2=O)c1` (stereo not given), the viability in assay [1] was 100%; in assay [3], 100% (inactive); in assay [4] it was 88.9% (inactive); in assay [5] it was 87.6% (inactive); in assay [6] (setting [9]) it was 97.9%; in assay [6] (setting [10]), 87.6%. The Her2 level in assay [2] is 81% (inactive). Also, the differential viability (reversal) in assay [6] (H69AR cells + 2 uM doxorubicin) is -10.4% (inactive). For the same compound, the inhibition in assay [7] was -3.25% (inactive); in assay [8], -5.5% (inactive).

In the case of `Cc1cc(C(=O)NCCCc2ccccc2)no1`, the viability is 100% in assay [1]; 100% (inactive) in assay [3]; 91.4% (inactive) in assay [4]; 107% (inactive) in assay [5]; 88.7% in assay [6] (setting [9]); 107% in assay [6] (setting [10]). For the same compound, the Her2 level in assay [2] was 86% (inactive). The differential viability (reversal) in assay [6] (H69AR cells + 2 uM doxorubicin) is 18.6% (inactive). The figures for the inhibition in assay [7] and in assay [8] were -5% (inactive) and -2.83% (inactive), respectively.

For the compound `O=C(NCc1cccnc1)c1ccc(=O)oc1`, the viability in assay [1] was 89.5%; in assay [3], 89.5% (inactive); in assay [4], 106% (inactive); in assay [5] it was 83.4% (inactive); in assay [6] (setting [9]), 88.3%; in assay [6] (setting [10]), 83.4%. Besides, the Her2 level in assay [2] was 90% (inactive). Besides, the differential viability (reversal) in assay [6] (H69AR cells + 2 uM doxorubicin) is -4.97% (inactive). The inhibition was -5.81% (inactive) in assay [7] and -5.33% (inactive) in assay [8].

Turning to `CC1(C)CC(=O)C=C(Nc2ccc(F)cc2)C1`, the viability in assay [1] was 102%; in assay [3], 102% (inactive); in assay [4] it was 90.5% (inactive); in assay [5], 96.5% (inactive); in assay [6] (setting [9]), 90.1%; in assay [6] (setting [10]), 96.5%. Moreover, the Her2 level in assay [2] was 95% (inactive). Also, the differential viability (reversal) in assay [6] (H69AR cells + 2 uM doxorubicin) was 6.35% (inactive). In addition, the inhibition was -0.39% (inactive) in assay [7] and -3.64% (inactive) in assay [8].

Take `Cc1cc(Nc2ccccc2N2CCOCC2)n2ncnc2n1`: the viability in assay [1] is 94.5%; in assay [3] it was 94.5% (inactive); in assay [4], 88% (inactive); in assay [5], 97.1% (inactive); in assay [6] (setting [9]), 97.8%; in assay [6] (setting [10]) it was 97.1%. The Her2 level in assay [2] is 96% (inactive). In addition, the differential viability (reversal) in assay [6] (H69AR cells + 2 uM doxorubicin) is -0.715% (inactive). Also, the inhibition is -2.43% (inactive) in assay [7] and 4.6% (inactive) in assay [8].

These data come from PubChem BioAssay.
